Shown are actives, neighbours in structure and some others; about 4% of the full set was active somewhere.
OX1R antag-1: antagonists of human orexin 1 receptor (OX1R) | Orexin/Hypocretin receptor type 1 (Homo sapiens), O43613 | OX1R-expressing cells, FRET antagonist read-out | inhibition, % at 6.6 µM | 330,000 compounds, 1.8% hits | AID 485270, 2010; in the data active = inhibition mostly above about 38%, no sharp cut-off; inactive = mostly below about 40%;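 also: 0% = agonist challenge alone and 100% = reference antagonist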
NTR1 agonist: agonists of human NTR1, primary screen, imaging, U2OS cells, beta-arrestin-GFP, high content. activation, % at 20 µM. 330,000 compounds, 0.17% hits. Neurotensin receptor type 1 (Homo sapiens), P30989. NTR1-U2OS beta-arrestin-GFP spot imaging, agonist mode;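 active = activation at or above 40% of the spot to cytoplasm intensity ratio, with at least 20 cells analyzed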;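 also: 0% = DMSO without peptide and 100% = 100 nM NTR1 peptide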
TAAR1 agonist: human TAAR1 agonists, primary screen, Fluo-8 calcium fluorescence, CHO RD-HGA16 cells | Trace amine-associated receptor 1 (Homo sapiens), Q96RJ0 | vehicle wells 0%, saturating PEA agonist 100% | activation, % at 3 µM | 360,000 compounds, 0.99% hits | AID 624467, 2012;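 active = activation above the mean activation of all test compounds in the run plus 3 SD, cut at about 38% in these data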
Target sequence (Q96RJ0 whole entry, looked up): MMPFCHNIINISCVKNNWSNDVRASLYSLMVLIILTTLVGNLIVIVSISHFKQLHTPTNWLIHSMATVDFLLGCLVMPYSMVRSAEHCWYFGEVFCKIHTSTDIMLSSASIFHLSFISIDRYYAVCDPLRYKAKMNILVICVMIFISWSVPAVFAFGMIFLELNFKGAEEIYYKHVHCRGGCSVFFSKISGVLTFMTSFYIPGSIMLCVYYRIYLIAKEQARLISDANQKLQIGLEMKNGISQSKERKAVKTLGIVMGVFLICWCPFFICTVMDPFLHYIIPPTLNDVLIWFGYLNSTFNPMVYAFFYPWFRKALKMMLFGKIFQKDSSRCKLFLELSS
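Signal – calcium-sensitive Fluo-8 signal, excitation 470-495, emission 515-575 nm · System – RD-HGA16 (CHO) cells co-expressing Gα16 and hTAAR1 · Incubation – 17-24 h seeding, 75 min 37 °C dye, 30 min RT · Compound dosing – 3 µM single concentration · Repeats – no replicates (n 1)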
OX1R antag-2: OX1R (HCRTR1) antagonists, primary screen, fluorescence, CHO/OX1R cells, Fluo-8 calcium, orexin A | Orexin/Hypocretin receptor type 1 (Homo sapiens), O43613 | Fluo-8 calcium fluorescence | inhibition, % at 5 µM | 330,000 compounds, 0.43% hits;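 active = inhibition above its plate's threshold, mean inhibition of all tested compounds on the plate plus 3 SD, cut at about 37% in these data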;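 also: 0% = orexin A challenge wells and 100% = SB-334867-A antagonist wells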
CHO parental Ca: ATP-evoked calcium signal inhibitors, parental CHO, primary screen, counter-screen for OX1R antagonist project, cell-based, fluorescence, Fluo-8 calcium dye | parental CHO-K1, ATP-induced calcium, Fluo-8 fluorescence | 330,000 compounds, 0.63% hits | inhibition, % at 5.6 µM | AID 463079, 2010;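 active = inhibition above that plate's mean sample inhibition plus 3 SD, cut at about 26% in these data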;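 also: 0% = ATP-challenged DMSO wells and 100% = DMSO wells without ATP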
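Assay system – parental CHO cells · Reagent – ATP stimulus · Detection – intracellular calcium via Fluo-8 no-wash fluorescent dye · Evaluation – percent inhibition of ATP-evoked calcium rise, normalized to controls · Controls – ATP wells versus no-ATP DMSO wells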
TAAR1 antag: human TAAR1 antagonists, primary screen, Fluo-8 calcium fluorescence, CHO RD-HGA16 cells. Trace amine-associated receptor 1 (Homo sapiens), Q96RJ0. antagonist. inhibition, % at 3 µM. 360,000 compounds, 1.5% hits. AID 624466, 2012;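 active = inhibition above a per-plate cutoff, the mean inhibition of test compounds on that plate plus 3 SD, cut at about 49% in these data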;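 also: 0% = DMSO plus EC80 beta-PEA response and 100% = DMSO alone without agonist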
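System: RD-HGA16 CHO cells with stable hTAAR1 and Gα16 | Probe or stimulus: EC80 β-phenethylamine stimulus | Dosing: 3 µM, single point | Times: Dye loading 75 min at 37 °C, then 30 min room temperature | Measured by: Fluo-8 calcium-sensitive fluorescence | Read-out basis: % inhibition of agonist calcium response | Replicates: n of 1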
TAAR1 nonsel count: nonselective antagonists in TAAR1 counter-screen cells, counter-screen for hTAAR1 antagonist project, cell-based, fluorescence, calcium; shares compounds with TAAR1 antag; inhibition, % at 3 µM; 2,400 compounds, 77% hits; counterscreen cell line, antagonist mode; AID 651780, 2012; in the data active = inhibition above about 22%;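 also: CHO-Ga16 host cells stimulated with ATP at an EC80 level; 0% = agonist EC80 plus vehicle and 100% = vehicle without agonist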
TAAR1 antag conf: human TAAR1 antagonists, retest of hits, confirmation, cell-based, fluorescence. TAAR1-expressing cells, fluorescence antagonist read-out. 2,400 compounds, 40% hits. shares compounds with TAAR1 antag. inhibition, % at 3 µM; in the data active = inhibition above about 49%;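 also: CHO-Ga16 host cells challenged with agonist PEA near its EC80; 0% = agonist at EC80 plus vehicle and 100% = vehicle with no agonist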
Ga16 ag counter: calcium activation in Ga16-expressing cells, counter-screen for TAAR1 antagonist project, cell-based, fluorescence. activation, % at 3 µM. agonist counterscreen. shares compounds with TAAR1 antag. 2,400 compounds, 18% hits; in the data active = activation above about 12%;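 also: 0% = vehicle wells and 100% = saturating stimulus response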
TAAR1 ag count: TAAR1 activation by candidate antagonists – cell-based, fluorescence, counter-screen for TAAR1 antagonist project; 2,400 compounds, 2% hits; shares compounds with TAAR1 antag; hTAAR1 cell line, agonist mode; activation, % at 3 µM; in the data active = activation above about 37%;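 also: CHO cells stably expressing TAAR1 with calcium dye readout; 0% = DMSO vehicle and 100% = full agonist response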
Active calls of the source: *; · = no result given.

SMILES | OX1R antag-1 | NTR1 agonist | TAAR1 agonist | OX1R antag-2 | CHO parental Ca | TAAR1 antag | TAAR1 nonsel count | TAAR1 antag conf | Ga16 ag counter | TAAR1 ag count
COc1ccc(S(=O)(=O)Nc2ccccc2C(=O)N2CCOCC2)cc1Br | · | 1 | 1 | · | · | -25 | · | · | · | ·
CCN(Cc1ccccc1)C(=O)c1cc2c(OC)c(OC)c(OC)cc2[nH]1 | 5 | -1 | 4 | -25 | -13 | 10 | · | · | · | ·
CC(=O)Nc1ccc(S(=O)(=O)N(Cc2ccco2)Cc2cc3ccccc3[nH]c2=O)cc1 | 39* | 0 | 19 | -13 | -27 | 73* | 27* | 57* | 9 | 11
COc1cc(-c2cnc3c(NC=O)cc(-c4ccc(C)cc4)cn23)cc(OC)c1OC | · | · | 24 | · | · | 1 | · | · | · | ·
O=C(Nc1cccc(-c2nnc(-c3ccco3)o2)c1)C(c1ccccc1)c1ccccc1 | 41 | 6 | 18 | -4 | -1 | 64* | 29* | 39 | 2 | 0
CCc1ccc2oc(C(=O)NC3CCS(=O)(=O)C3)cc(=O)c2c1 (stereo unspecified) | 20 | 2 | 2 | -5 | -4 | 7 | · | · | · | ·
CSCCC(NS(=O)(=O)c1ccc2c(c1)OCCO2)C(=O)N(C)Cc1ccc(F)cc1 (stereo unspecified) | 22 | 2 | 15 | -7 | -12 | 76* | 31* | 63* | 13* | 12
CC(C)[C@H](NC(=O)c1ccccc1)C(=O)OCC(=O)/C=C1/N(C)c2ccccc2C1(C)C | 21 | 4 | 11 | -11 | 7 | 71* | 41* | 55* | 9 | 4
COC(=O)c1ccc(CNC(=O)C2CCC(=O)N(C3CCCCCC3)C2)cc1 (stereo unspecified) | -5 | -1 | 0 | -34 | -28 | -22 | · | · | · | ·
COc1ccc(/C=N/NC(=O)c2cccc(C(=O)N/N=C/c3ccc(OC)c(OC)c3)n2)cc1OC | · | 0 | 4 | · | · | 6 | · | · | · | ·
COc1ccc2c(c1)[nH]c1c(=O)n(/N=C/C3C(C)C=C(C)CC3C)c(=O)[nH]c12 (stereo unspecified) | 24 | 0 | 17 | -13 | 0 | 62* | 21 | 41 | 7 | 9
COc1ccc(C(=O)/C=C/c2ccc(OCc3ccccc3)cc2)cc1CSCC(=O)O | · | 4 | 13 | · | · | 62* | 38* | 54* | 10 | 10
Cc1ccccc1OCC(=O)NCCCNC(=O)c1cccnc1 | 12 | -2 | -1 | -4 | -4 | -9 | · | · | · | ·
O=C(CSc1ccc(-c2cccs2)nn1)NCCc1ccccc1 | 30 | 0 | 2 | -21 | -10 | -16 | · | · | · | ·
C[C@]12CC[C@H]3C(=CCc4cc(O)ccc43)[C@@H]1CCC2=O | 8 | -1 | 16 | -2 | -4 | 83* | 35* | 59* | 12* | 13
Cc1ccccc1CN1CCN(C(=O)c2cc(-c3ccncc3)nc3ccccc23)CC1 | 16 | 2 | 12 | -32 | -25 | 71* | 35* | 46 | 9 | 9
O=C(c1ccccc1)c1sc(N2CCCCCC2)nc1-c1ccccc1 | 19 | 13 | 4 | 7 | -14 | 16 | · | · | · | ·

Screening results from PubChem.
